# High-throughput results as filed in PubChem BioAssay.
# Rows were chosen to be rich in hits. Some 1.4% of all compounds tested hit in one or more screens of this group.
# Diaphorase act: compounds boosting diaphorase resazurin reduction – biochemical, uHTS, resorufin fluorescence, counter-screen for diaphorase-coupled primary assays, primary screen | Diaphorase/resazurin coupled assay, 16 min; stronger effect = higher value; 1 = vehicle wells, 0 = NADH-free wells | activation factor at 20 µM | actives 0.005% (n = 190,000) | AID 1229, 2008;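 active = diaphorase activity raised at least twofold by the compound at 20 µM; inactive = activation factor below 2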
#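 Measured by – red resorufin fluorescence at 544/590 nm excitation/emission · Test system – Clostridium kluyveri diaphorase, purified enzyme · Incubation – reaction time 16 min, room temperature · Buffer or medium – 50 mM HEPES pH 7.4 with 4.542 mM MgCl2, 0.005% Tween 20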
# HKDC1 inh: HKDC1 hexokinase inhibitors, primary screen, biochemical, fluorescence, uHTS | Q2TB90 | actives 0.16% (n = 340,000) | AID 493160, 2011 | recombinant HKDC1, G6PDH/diaphorase resazurin coupled fluorescence | inhibition, % at 20 µM;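 active = inhibition above about 35% when tested at 20 µM, limit read from the data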;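 note: plate controls were DMSO wells with enzyme for no effect and DMSO wells lacking enzyme for full effect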
# Target sequence (Q2TB90 whole entry, looked up): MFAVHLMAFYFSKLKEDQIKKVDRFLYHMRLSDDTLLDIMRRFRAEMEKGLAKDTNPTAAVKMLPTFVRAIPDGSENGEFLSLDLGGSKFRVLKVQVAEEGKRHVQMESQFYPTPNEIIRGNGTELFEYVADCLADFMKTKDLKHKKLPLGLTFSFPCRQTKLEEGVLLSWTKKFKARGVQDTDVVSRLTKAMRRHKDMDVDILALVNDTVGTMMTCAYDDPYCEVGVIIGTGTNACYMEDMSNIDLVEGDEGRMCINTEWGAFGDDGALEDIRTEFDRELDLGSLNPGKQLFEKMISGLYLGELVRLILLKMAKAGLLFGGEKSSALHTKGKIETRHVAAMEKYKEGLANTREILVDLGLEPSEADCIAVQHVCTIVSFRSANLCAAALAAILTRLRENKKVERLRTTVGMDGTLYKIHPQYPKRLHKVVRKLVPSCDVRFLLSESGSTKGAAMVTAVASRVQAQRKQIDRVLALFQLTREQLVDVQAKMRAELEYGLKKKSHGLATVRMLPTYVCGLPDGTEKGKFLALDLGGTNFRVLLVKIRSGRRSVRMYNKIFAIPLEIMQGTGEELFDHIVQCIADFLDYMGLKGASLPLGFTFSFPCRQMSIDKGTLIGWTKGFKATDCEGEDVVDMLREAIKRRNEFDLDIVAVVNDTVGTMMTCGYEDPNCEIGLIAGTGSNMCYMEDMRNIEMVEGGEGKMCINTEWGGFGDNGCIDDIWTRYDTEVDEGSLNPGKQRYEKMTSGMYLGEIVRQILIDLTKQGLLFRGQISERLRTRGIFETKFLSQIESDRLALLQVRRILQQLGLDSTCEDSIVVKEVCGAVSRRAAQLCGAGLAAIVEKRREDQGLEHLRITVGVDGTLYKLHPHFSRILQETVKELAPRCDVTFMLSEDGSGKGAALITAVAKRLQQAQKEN
#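 System: Recombinant HKDC1 hexokinase | Amount: HKDC1 at 5 µg/mL | Reagent: Glucose with 1 mM ATP | Doses: Single 20 µM dose | Incubation: Reaction time 90 min, room temperature, protected from light | Signal: Coupled resazurin fluorescence, excitation 525 nm, emission 613 nm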
# Fh CTSL1 inh: Fasciola hepatica cathepsin L1 inhibitors, primary screen, counter-screen for PFM18AAP inhibitor project, biochemical, QFRET, fluorogenic peptide substrate; recombinant F. hepatica cathepsin L1, Z-Leu-Arg-MCA fluorescence; actives 0.49% (n = 300,000); inhibition, % at 5.96 µM;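 active = inhibition above the mean of all tested compounds plus 3 SD, set per screening campaign, cut at about 17% in these data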;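 note: 0% = plate median of test compound wells and 100% = 1 µM Z-Phe-Ala-diazomethylketone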
# ATG4B inh: ATG4B protease inhibitors, primary screen, biochemical, fluorescence, uHTS; ATG4B cleavage of LC3-PLA2, NBD-HPC fluorescence, 1 h; Cysteine protease ATG4B (Homo sapiens), Q9Y4P1; actives 0.51% (n = 340,000); inhibition, % at 8.33 µM; in the data active = inhibition above about 40%
# Diaphorase inh: diaphorase inhibitors and chemical oxidizers, primary screen, counter-screen for diaphorase-coupled primary assays, biochemical, uHTS, resorufin fluorescence. diaphorase resazurin-to-resorufin fluorescence, NADH, 16 min; bacterial (C. kluyveri) enzyme, not human. inhibition, % at 20 µM. actives 0.69% (n = 190,000);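 active = primary screen inhibition at 20 µM above a set limit, cut at about 50% in these data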;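 note: plate controls were DMSO with full reaction for no effect and wells lacking NADH for full effect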
#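 controls = No-NADH positive control and DMSO neutral control | system = Clostridium kluyveri diaphorase enzyme | timing = reaction incubation of 16 min at room temperature | signal = resorufin fluorescence 544/590 nm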
# ATG4B conf: ATG4B protease inhibitors, retest, confirmation, biochemical, fluorescence, single concentration; shares compounds with ATG4B inh; ATG4B protease fluorescent substrate cleavage assay; inhibition, % at 8.33 µM; actives 92% (n = 320); AID 504757, 2011; in the data active = inhibition above about 39%
# PLA2 ctr: PLA2 enzyme inhibition, counter-screen for ATG4B inhibitor project, biochemical, single concentration, uHTS hits; inhibition, % at 8.33 µM; purified PLA2, NBD-C6-HPC fluorescence, 45 min; actives 66% (n = 1,600); shares compounds with ATG4B inh; AID 588402, 2011; in the data active = inhibition above about 50%
# * marks the source's active call; other numbers are inactive results; · = not tested or not shown.
SMILES,Diaphorase act,HKDC1 inh,Fh CTSL1 inh,ATG4B inh,Diaphorase inh,PLA2 ctr,others
O=C(NCc1ccccc1)c1ccc2nccnc2c1,0.9,13,8,-12,8,·,
CCOc1ccc(N(C)c2ccc(/C=C3/SC(=S)NC3=O)cc2)cc1,·,1,3,6,·,·,
O=S(=O)(Nc1c(S(=O)(=O)c2ccccc2)c2nc3ccccc3nc2n1C1CCCCC1)c1ccccc1,0.6,26,-1,45*,37,50*,
Cc1sc(-n2c(C)cc(/C=C3\SC(=S)NC3=O)c2C)c(C#N)c1C,0.6,30,4,81*,43,74*,
CCOC(=O)N1CCN(C(=O)C(=O)Nc2sc3c(c2C(N)=O)CC(C)(C)OC3)CC1,·,0,1,-1,·,·,
O=C(O)C1C2OC(C(Br)C2Br)C1C(=O)O (stereo not given),·,-4,·,-5,·,·,
N=C1/C(=C\c2ccc(OC(=O)c3ccccc3)cc2)C(=O)N=C2SC(N3CCOCC3)=NN12,·,11,-1,57*,·,76*,
C#CCOCCOCCOCCNc1nc(N2CCN(C(=O)CCCCCCCCCCNC(=O)Cn3cc(C[C@@H](C)O)nn3)CC2)nc(N2CCN(C(=O)CCCCCCCCCCNC(=O)[C@H](CCCCN)n3cc(C[C@@H](C)CC)nn3)CC2)n1,·,-9,5,21,·,·,
COCCn1c(SCc2cc(C(C)=O)ccc2OC)nc2cc(Cl)ccc2c1=O,0.8,-12,4,63*,22,63*,
O=C(O)CN1C(=O)/C(=C\c2cc(Br)ccc2OCc2ccc(Cl)cc2)SC1=S,·,27,·,52*,·,30,ATG4B conf=53*
C=CCn1c(SCc2cc(C(C)=O)ccc2OCC)nc2ccccc2c1=O,0.8,-2,1,50*,18,29,ATG4B conf=52*
CC1Cc2ccccc2N1C(=O)COC(=O)c1c2c(nc3ccccc13)CCCCC2 (stereo not given),0.8,19,1,44*,16,49,
CCOC(=O)c1ccc(N[C@@H]2CCN3C(=O)c4ccccc4[C@@H]3C[C@H]2O)cc1,·,3,·,3,·,·,
S=C(NCc1ccc(Cl)cc1Cl)NC1CCCCC1,0.8,8,-1,44*,24,55*,
CC(=O)C[C@H](O)CC(=O)[C@H]1OC(=O)CCCCCCCc2ccccc21,·,-4,·,-6,·,·,
O=C(CCc1cccc(Cl)c1)N1CCCC(Nc2ccccc2)C1 (stereo not given),·,4,1,48*,·,50,
CCn1cc(C(=O)OCc2cccc(Br)c2)c(=O)c2ccc(C)nc21,0.9,-7,-2,46*,13,53*,
O=C(NC12CC3CC(CC(C3)C1)C2)C1CCCN1C(=O)Nc1ccccc1 (stereo not given),·,1,-2,-2,·,·,
S=c1[nH]nc(-c2ccccc2)n1/N=C/c1ccc(-c2ccccc2Cl)o1,0.8,-5,3,42*,16,58*,
CC(C)CN(C(=O)COC(=O)c1ccc2c(c1)OCO2)c1c(N)n(Cc2ccccc2)c(=O)[nH]c1=O,·,-5,-5,1,·,·,
CCOC(=O)c1c(NC(=O)COC(=O)Cc2n[nH]c(=O)c3ccccc23)sc(C(=O)NC)c1C,·,-5,·,-35,·,·,
O=C1NC(=O)/C(=C\c2ccccc2OCc2ccccc2)S1,0.9,12,11,47*,9,49,ATG4B conf=59*
Clc1ccccc1Nc1ncnc2c1nnn2Cc1ccccc1,0.9,-3,5,56*,12,58*,
O=c1[nH]c2c(c(=O)[nH]1)OCN(Cc1ccccc1)C2,·,-1,·,2,·,·,
O=C(Nc1cccc([N+](=O)[O-])c1)C1C2CC/C=C\CCC21 (stereo not given),·,-2,3,54*,·,66*,
SMILES,Diaphorase act,HKDC1 inh,Fh CTSL1 inh,ATG4B inh,Diaphorase inh,PLA2 ctr,others
COCCCNc1nc2c(-c3ccc(C)cc3)nnn2c2ccccc12,·,-2,-2,5,·,·,
O=c1c2ccccc2nc(SCc2cn3ccsc3n2)n1-c1ccc(F)cc1,0.7,4,-7,75*,28,71*,
C/C(=N\NC(=O)c1ccc(OC2CCCC2)cc1)c1ccc(O)cc1,·,-3,2,41*,·,48,
Cc1ccc(S(=O)(=O)NCC(=O)NCCc2c[nH]c3ccccc23)cc1C,·,-1,1,-6,·,·,
O=C(CCCn1c(=S)[nH]c2cc3c(cc2c1=O)OCO3)N1CCN(c2ccccc2F)CC1,0.7,10,2,51*,28,54*,
Cc1ccc2cc(/C=C(\C#N)C(N)=O)c(N3CCCCC3)nc2c1,0.9,9,1,-6,8,·,
Cc1ccc(S(=O)(=O)N2CCC(C(=O)Nc3cc(C(F)(F)F)ccc3N3CCOCC3)CC2)cc1C,·,1,4,-17,·,·,
Cc1ccc(-c2csc(N/N=C/c3ccco3)n2)cc1,0.9,1,-3,41*,11,38,
CCc1nc(NC(=O)c2sc(C)nc2C)sc1C(=O)OC,·,-4,-6,-3,·,·,
Cc1cccc(C)c1N1CCN(S(=O)(=O)c2ccc(F)cc2)CC1,0.8,3,9,51*,22,62*,
CCOC(=O)c1c(NC(=O)C(C)Sc2nnc(C)c(=O)[nH]2)sc2c1CCCC2 (stereo not given),·,4,-3,62*,·,65*,
COc1cccc2c(SCC(=O)N/N=C/c3ccccc3)cc(C)nc12,0.9,-5,-1,-15,12,·,
Cc1ccc(NCc2cccc(B(O)O)c2)cc1,·,1,·,2,·,·,
CCOC(=O)N1CCN(S(=O)(=O)N2CCCC(C(=O)NCc3cccc(OC)c3)C2)CC1 (stereo not given),·,-3,-2,-1,·,·,
COCCN1C(=O)Cc2c1nc(N)c1c(N)nc(N3CCN(c4ccc(F)cc4)CC3)c(C#N)c21,0.6,0,1,3,43,·,
Cc1cc2cc(C(c3nnnn3Cc3ccccc3)N3CCc4ccccc43)c(=O)[nH]c2cc1C (stereo not given),0.6,3,3,-6,42,·,
Oc1cccc(/C=N/N(Cc2ccccc2)c2ccccc2)c1,0.8,4,9,27,16,·,
Cc1c(Cl)cccc1NC(=S)NCC1COc2ccccc2O1 (stereo not given),0.9,0,-1,88*,11,89*,
